E coli WT inh: growth inhibitors of wild type E. coli, primary screen, strain BW25113 wild type, absorbance readout; E. coli BW25113 growth inhibition, OD600; inhibition, % at 10 µM; 20,000 tested, 0.05% active; AID 552, 2006; in the data active means inhibition above about 40%;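 further: bacteria exposed to compound for 20 hours at 37 °C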
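Assay system: Bacterial strain in a whole-cell growth screen | Amount: Inoculum from a 1:1000 dilution of a 1.5 h subculture | Detection: Absorbance at 615 nm as a measure of bacterial growth | Timing: 20 h exposure, 37 °C | Buffer or medium: LB plus kanamycin 50 µg/mL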
Starred values were filed as active, the others as inactive. Only a selection was taken, and hits are over-represented in it overall.

SMILES	E coli WT inh
O=C(O)CCn1[nH]c(=O)ccc1=O	-1
COc1ccccc1C1CC(c2ccc(C)cc2)Nc2ncnn21 (stereo not drawn)	0
Cc1cn([C@H]2C=C[C@@H](CO)O2)c(=O)[nH]c1=O	2
c1ccc(OCCCc2nc(-c3ccccn3)no2)cc1	-10
CCn1cc(C(=O)O)c(=O)c2cnc(N3CCNCC3)nc21	45*
Cn1c(=O)n(CCN2CCOCC2)c(=O)c2c1nc1n2CCN1c1ccccc1	11
COc1ccc(OC)c(C(=O)CSc2nnc(Cc3cccs3)n2C)c1	-14
CCOC(=O)Nc1ccc(OC)cc1S(=O)(=O)N1CCCCC1	-4
COc1ccc(N2CCN(C(c3ccccc3)c3sc4nc(C)nn4c3O)CC2)cc1 (stereo not drawn)	8
Cc1ccc(C)c(N2C(=O)CN=C2Nc2ccccc2Cl)c1	-2
O=C(NC(=O)c1ccc(Cl)cc1)Nc1cc(N2CCCCC2)ncn1	1
O=C(CSC1=NCCS1)Nc1ccnc2ccccc12	-10
CCCC(=O)Nc1ccccc1NC(=O)CN(C)S(=O)(=O)c1ccccc1	-14
COc1cc2nc(N3CCNCC3)nc(N)c2cc1OC	-16
O=C(c1cccc2ccccc12)N1CCC(N2CCN(c3ccccc3)CC2)CC1	5
CC(Sc1nc(N(C)C)nc(N2CCOCC2)n1)C(=O)Nc1ccccc1 (stereo not drawn)	-21
Cc1noc(/C=C/N(C)C)c1S(=O)(=O)N1CCc2ccccc21	-2
CCCN(S(=O)(=O)c1ccc(OCC)cc1)S(=O)(=O)c1cccs1	10
O=C(c1cn(-c2ccccc2)nc1-c1ccncc1)n1nnc2ccccc21	-20
Cc1ccc(NC(=O)CN(c2ccccc2F)S(C)(=O)=O)cc1	-17
CCn1cc(C(=O)O)c(=O)c2cc(F)c(N3CCNCC3)cc21	76*
COc1ccc(NC(=O)CCc2nc(-c3ccccc3F)no2)cc1	13
CCn1cc(C(=O)O)c(=O)c2cc(F)c(N3CCN(C(=O)Nc4ccccc4)CC3)cc21	63*
CCNc1nc(N)nc(Oc2ccc(OCCOc3ccc(Cl)cc3Cl)nn2)n1	-10
N#Cc1cc2c(nc1SCc1ccncc1)CCC2	-18
SMILES	E coli WT inh
Cc1ccc(C)c(NC(=O)CC(NCCCN2CCOCC2)C(=O)O)c1 (stereo not drawn)	13
Cc1cn([C@H]2C[C@H](N=[N+]=[N-])[C@@H](CO)O2)c(=O)[nH]c1=O	72*
Cn1c(Cc2csc(N)n2)nnc1SCC(=O)NCc1ccccc1	-8
CCOC(=O)/C(C(N)=NC(C)C)=C(\O)c1ccccc1	-8
COc1ccc(OC)c(NC(=O)C23CCC(C)(C(=O)C2)C3(C)C)c1 (stereo not drawn)	-9
Nc1cccc2c1C(=O)N(c1ccccc1)C2=O	10
COc1ccc(OC)c(S(=O)(=O)Nc2cnc3ccccc3c2)c1	-17
CCCCC(=O)Nc1cccc(-c2nn3c(C)nnc3s2)c1	-25
COc1ccc(C2C(C(=O)NCCN3CCOCC3)c3ccccc3C(=O)N2C2CCCCC2)cc1 (stereo not drawn)	-2
CC(C)Cn1c(=O)c(C2=NS(=O)(=O)c3ccccc3N2)c(O)c2ccccc21	8
CN(C)S(=O)(=O)c1ccc2c(c1)C(CC(=O)O)NC2=O (stereo not drawn)	-28
N#Cc1cc2sc3nnc(-c4ccncc4)n3c2cc1C#N	-1
CC(NC(=O)c1ccnc(C(C)(C)C)c1)c1ccccc1 (stereo not drawn)	-13
Cc1c(NC(=O)CCc2ccc(S(=O)(=O)N3CCOCC3)cc2)c(=O)n(-c2ccccc2)n1C	6
CCC(=O)N1CCN(c2ccccc2NC(=O)COc2cc(C)ccc2C(C)C)CC1	-12
Cc1ccc(-n2nnnc2SCC(=O)Nc2ccc3c(c2)COC3=O)cc1C	-7
Cc1oc2nc(SCC(=O)N3CCCCC3)nc(N)c2c1C	4
Cc1ccc(-c2ccc(=O)n(CCC(=O)NCCN3CCCCC3C)n2)cc1 (stereo not drawn)	8
CCOC(=O)C1CCN(C(=O)CN(c2ccc3c(c2)OCO3)S(C)(=O)=O)CC1	-17
COc1ccc(-c2onc3ccc(Cl)cc23)cc1OC	-11
Cc1cc2ccccc2c(=O)n1CC(=O)N(C)c1ccc(F)cc1	-2
CCOC(=O)c1cc(NC(=O)c2ccoc2C)cc(C(=O)OCC)c1	-18
CC(C)C(NC(=O)c1cccs1)c1nnc(SCC(=O)Nc2nccs2)n1C (stereo not drawn)	-19
COCCN(C(=O)CCC(=O)Nc1ccccn1)C(C(=O)NC1CCCC1)c1ccc(OC)cc1 (stereo not drawn)	2
Cc1ccc(S(=O)(=O)CC(=O)N(C)C)cc1	1
O=C(NCc1ccc2c(c1)OCO2)C1CCC(CNS(=O)(=O)c2ccccc2)CC1 (stereo not drawn)	4

From PubChem
